# According to PubChem BioAssay:
# Calls of active or inactive are those of the source.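 The calls were made as follows, unless noted: active = Her2 level under about 52% in both replicate screens, with viability over 70% of control (limit read from the data); inconclusive = Her2 under the limit in one screen only, or viability under 70%; inactive = Her2 level above the set limit.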
# Key:
# [1] = reducers of endogenous Her2 protein level, primary screen, SKBR3 breast tumor cells, AlphaScreen, ATP viability (AID 461); settings: 18-24 h, measured here: SKBR3 viability, ATP luminescence, at 10 µM;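 as to Her2 level: lower value means less Her2 protein in the cells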;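 as to viability: percent of carrier control wells set as 100% viability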
# [2] = biological target: Receptor tyrosine-protein kinase erbB-2 (Homo sapiens) (UniProt P04626); assay: as above; settings: 18-24 h, at 10 µM, stronger effect = lower value
# [3] = SK-BR-3 cell growth inhibitors, pilot screen, 24 h, human (AID 572;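 active = viability at or below 10% of carrier control in both of two separate runs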;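 also: compound exposure lasted between 18 and 24 h rather than exactly 24 h; 100% = carrier-treated control wells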); settings: SK-BR-3 viability, CellTiter-Glo luminescence, at 10 µM, stronger effect = lower value
# [4] = HUVEC growth inhibition – cell-based, human, primary screen (AID 575;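 active = viability at or below 30% in both replicate assays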;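 also: 100% = median of untreated cell wells with 0.1% DMSO on each plate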); settings: HUVEC proliferation, CellTiter-Glo luminescence, 72 h; at 10 µM; stronger effect = lower value
# Procedure, shortened: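 material = primary HUVEC, no more than 12 passages | input = 1250 cells per well | controls = vehicle and MePR control wells | measured by = CTG luminescence | times = 72 h compound incubation | format = collagen-coated 384-well format | read-out = % viability vs DMSO wells | doses = single 10 µM dose, 0.1% DMSO, from 5x medium stock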
# [5] = growth inhibitors of H69AR lung tumor, primary screen, human, duplicate replicates (AID 580;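 active = viability at or under a set limit in both replicates, limit being median viability minus 3 SD, cut at about 48% in these data, passing the limit was not always enough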;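 also: 100% = mean luminescence of untreated wells and 0% = no signal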); settings: H69AR lung tumor cells viability, ATP luminescence, 72 h; at 10 µM; stronger effect = lower value
# [6] = reversal of MRP1-mediated doxorubicin resistance, pilot screen, H69AR cells, doxorubicin co-treatment (AID 601;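 active = viability loss from added drug above about 55%, and viability with drug at most 40%, in both replicates, limit read from the data, passing the limit was not always enough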); settings: CellTiter-Glo, 72 h, at 10 µM; for differential viability (reversal): stronger effect = higher value
# [7] = 384-well plate pilot, post-Golgi transport modulator project, inhibition of yeast transport mutant growth (AID 636; in the data active = inhibition above about 31%); settings: absorbance 615 nm, about 18 h, stronger effect = higher value
# [8] = growth suppression of yeast trafficking mutant, preliminary HTS, modulators of trafficking downstream of Golgi apparatus project, 1536-format plate, OD 615 nm (AID 637; in the data active = inhibition above about 30%); settings: yeast transport mutant growth, absorbance 615 nm, 18 h; stronger effect = higher value
# [9] = H69AR cells + 2 uM doxorubicin, measured here: viability with 2 uM doxorubicin, stronger effect = lower value
# [10] = H69AR cells, compound alone cytotoxicity
# Sequence of Receptor tyrosine-protein kinase erbB-2 (Homo sapiens) (P04626 whole entry, looked up): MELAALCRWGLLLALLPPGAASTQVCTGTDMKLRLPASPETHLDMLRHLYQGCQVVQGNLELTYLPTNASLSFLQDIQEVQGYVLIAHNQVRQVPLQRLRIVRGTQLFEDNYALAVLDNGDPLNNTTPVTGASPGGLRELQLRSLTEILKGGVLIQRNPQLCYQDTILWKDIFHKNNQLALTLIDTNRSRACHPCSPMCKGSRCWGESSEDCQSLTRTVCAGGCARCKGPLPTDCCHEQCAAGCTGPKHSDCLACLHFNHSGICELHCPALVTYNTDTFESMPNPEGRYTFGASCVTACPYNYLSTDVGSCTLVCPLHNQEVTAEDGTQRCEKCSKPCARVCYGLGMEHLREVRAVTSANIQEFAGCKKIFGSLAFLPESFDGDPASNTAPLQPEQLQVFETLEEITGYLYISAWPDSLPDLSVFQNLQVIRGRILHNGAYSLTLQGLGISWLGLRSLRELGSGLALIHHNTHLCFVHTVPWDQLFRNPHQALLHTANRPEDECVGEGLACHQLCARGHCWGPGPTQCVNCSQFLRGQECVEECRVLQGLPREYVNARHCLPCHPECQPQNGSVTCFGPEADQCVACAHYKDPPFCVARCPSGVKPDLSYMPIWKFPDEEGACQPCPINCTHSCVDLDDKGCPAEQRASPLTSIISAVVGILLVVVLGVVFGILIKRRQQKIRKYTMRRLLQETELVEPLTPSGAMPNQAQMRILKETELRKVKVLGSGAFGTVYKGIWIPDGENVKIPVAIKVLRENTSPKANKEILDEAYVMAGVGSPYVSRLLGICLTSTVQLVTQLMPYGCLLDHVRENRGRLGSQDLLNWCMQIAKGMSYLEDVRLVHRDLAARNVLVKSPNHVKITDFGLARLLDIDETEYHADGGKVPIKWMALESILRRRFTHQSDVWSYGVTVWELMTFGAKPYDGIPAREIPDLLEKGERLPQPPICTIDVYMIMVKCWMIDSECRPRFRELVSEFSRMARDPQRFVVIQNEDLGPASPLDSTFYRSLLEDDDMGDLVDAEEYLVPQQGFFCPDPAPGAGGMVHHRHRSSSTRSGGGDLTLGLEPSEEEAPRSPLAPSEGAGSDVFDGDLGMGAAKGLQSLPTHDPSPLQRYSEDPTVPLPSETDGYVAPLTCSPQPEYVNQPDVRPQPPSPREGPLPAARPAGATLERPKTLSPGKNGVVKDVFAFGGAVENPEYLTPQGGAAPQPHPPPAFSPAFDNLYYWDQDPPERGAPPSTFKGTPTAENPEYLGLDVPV
Structure (SMILES),viability [1] [%],Her2 level [2],viability [3],viability [4],viability [5],differential viability (reversal) ([6]; H69AR cells + 2 uM doxorubicin),"viability [6, 9] [%]","viability [6, 10] [%]",inhibition [7],inhibition [8]
COc1cc(NS(=O)(=O)N2CCCC2)cc(OC)c1OC,83.5,95.5% (inactive),83.5% (inactive),94.8% (inactive),92.2% (inactive),8.42% (inactive),83.8,92.2,-7.57% (inactive),-2.95% (inactive)
O=C(Nc1ccccn1)NC(C(F)(F)F)C(F)(F)F,98.5,102% (inactive),98.5% (inactive),100% (inactive),92.9% (inactive),2.58% (inactive),90.3,92.9,-1.07% (inactive),1.15% (inactive)
Cc1ccc(OCC(=O)NCCN2CCCC2)cc1,97.5,84.5% (inactive),97.5% (inactive),86% (inactive),95.9% (inactive),9.56% (inactive),86.4,95.9,-6.8% (inactive),2.3% (inactive)
CCOC(=O)c1cn(CC)c2cc(N3CCOCC3)c(F)cc2c1=O,104,106% (inactive),104% (inactive),94.6% (inactive),90.8% (inactive),-10.3% (inactive),101,90.8,2.16% (inactive),-0.63% (inactive)
Cc1ccc(-c2noc(CCC(=O)NCC3CCN(Cc4cccc(C)c4)CC3)n2)cc1,93.5,82.5% (inactive),93.5% (inactive),53.9% (inactive),84.6% (inactive),-11% (inactive),95.6,84.6,-4.87% (inactive),1.83% (inactive)
CCOP(=O)(c1ccc(N(C)C)cc1)C(O)c1ccccc1OC (stereo not given),86,98.5% (inactive),86% (inactive),115% (inactive),98.7% (inactive),3.56% (inactive),95.1,98.7,-1.07% (inactive),-3.65% (inactive)
COc1ccc(NC(=O)CN2CCN(CC(=O)Nc3cc(OC)cc(OC)c3)CC2)cc1,79,96.5% (inactive),79% (inactive),97.8% (inactive),83.1% (inactive),-5.3% (inactive),88.4,83.1,-3.77% (inactive),0.66% (inactive)
CC(=O)c1cccc(NC(=O)N2CCCC2C(=O)NCc2ccc(C)cc2)c1 (stereo not given),104,93.5% (inactive),104% (inactive),92.5% (inactive),95.6% (inactive),8.41% (inactive),87.1,95.6,-8.92% (inactive),8.33% (inactive)
CCN(CCCNC(=O)CC1Oc2ccc(C)cc2NC1=O)Cc1ccccc1 (stereo not given),116,94.5% (inactive),116% (inactive),97.8% (inactive),85% (inactive),4.2% (inactive),80.8,85,-2.27% (inactive),-2.13% (inactive)
COc1ccc2[nH]c(=O)c(CNC3CCCCC3)cc2c1,101,93% (inactive),101% (inactive),115% (inactive),89.5% (inactive),5% (inactive),84.5,89.5,-4.16% (inactive),0.5% (inactive)
Cn1c(=O)[nH]c(=O)c2[nH]c(CN3CCN(C(=O)c4ccco4)CC3)nc21,98.5,80% (inactive),98.5% (inactive),90.3% (inactive),107% (inactive),13.8% (inactive),92.9,107,-1.58% (inactive),0.73% (inactive)
O=C(Nc1cccc2ccccc12)N1CCOCC1,119,103% (inactive),119% (inactive),85.9% (inactive),90.5% (inactive),-8.41% (inactive),98.9,90.5,-2.95% (inactive),11.3% (inactive)
CCOc1ccc(CNC(=O)C2CCCN(S(C)(=O)=O)C2)cc1OC (stereo not given),77,133% (inactive),77% (inactive),102% (inactive),98.8% (inactive),7.88% (inactive),90.9,98.8,-1.67% (inactive),0.17% (inactive)
CC(C)CCNC(=O)C1CCN(C(=O)N(C)C)CC1,104,125% (inactive),104% (inactive),108% (inactive),98.8% (inactive),5% (inactive),93.8,98.8,-1.41% (inactive),-1.33% (inactive)
COc1ccc(Br)cc1CNC(=O)C1CCCN(S(C)(=O)=O)C1 (stereo not given),78,104% (inactive),78% (inactive),94.7% (inactive),88.4% (inactive),6.26% (inactive),82.2,88.4,0.9% (inactive),10.2% (inactive)
CC(C)(C)n1ncc2c(=O)n(CC(=O)c3ccccc3)cnc21,95,84% (inactive),95% (inactive),80.2% (inactive),84.2% (inactive),-2.76% (inactive),86.9,84.2,-0.39% (inactive),-3.23% (inactive)

Structure (SMILES),viability [1] [%],Her2 level [2],viability [3],viability [4],viability [5],differential viability (reversal) ([6]; H69AR cells + 2 uM doxorubicin),"viability [6, 9] [%]","viability [6, 10] [%]",inhibition [7],inhibition [8]
O=C(OCc1ccccc1F)c1ccc2c(c1)OCCO2,122,86% (inactive),122% (inactive),103% (inactive),92% (inactive),9.29% (inactive),82.7,92,-5.47% (inactive),-5.08% (inactive)
CC(C)OC(=O)CSc1nnc(-c2ccco2)n1N,99.5,112% (inactive),99.5% (inactive),90.4% (inactive),107% (inactive),14% (inactive),93.2,107,-5% (inactive),-5.33% (inactive)
C(=N\n1cnnc1)/c1cccnc1,87.5,107% (inactive),87.5% (inactive),105% (inactive),98.6% (inactive),9.86% (inactive),88.8,98.6,4.34% (inactive),0.36% (inactive)
CCCCc1cc(=O)oc2cc(C)cc(OC(C)C(=O)O)c12 (stereo not given),116,115% (inactive),116% (inactive),109% (inactive),104% (inactive),8.19% (inactive),95.8,104,-2.3% (inactive),-7.17% (inactive)
c1ccc2c(c1)[nH]c1c(N3CCC4(CC3)OCCO4)ncnc12,96.5,77% (inactive),96.5% (inactive),65.2% (inactive),92.2% (inactive),5.46% (inactive),86.7,92.2,-3.87% (inactive),-3.87% (inactive)
CCc1nnc2n1N=C(c1ccc(-c3ccc(Cl)cc3Cl)o1)CS2,99.5,81.5% (inactive),99.5% (inactive),110% (inactive),108% (inactive),23.9% (inactive),84.4,108,-2.99% (inactive),-3.17% (inactive)
Cc1c(Cl)cnc(NC(=O)COC(=O)C(NC(=O)c2ccco2)C(C)C)c1Cl (stereo not given),86,85% (inactive),86% (inactive),92.4% (inactive),83.2% (inactive),10.7% (inactive),72.5,83.2,-1.89% (inactive),-4.76% (inactive)
COc1ccc2c(c1OC)C(=O)N(c1ccc3c(c1)CCC3)C2=O,96.5,100% (inactive),96.5% (inactive),90.3% (inactive),107% (inactive),12.6% (inactive),94.9,107,-3.07% (inactive),25.7% (inactive)
CC(O)c1n(C)c(Cl)c[n+]1C (stereo not given),114,95% (inactive),114% (inactive),109% (inactive),103% (inactive),-3.03% (inactive),106,103,-0.66% (inactive),6.39% (inactive)
CCOC(=O)/C=C1\SCC(=O)N1Cc1ccc(Br)cc1,112,94% (inactive),112% (inactive),79.5% (inactive),97.3% (inactive),3.96% (inactive),93.3,97.3,-7.67% (inactive),4.13% (inactive)
CCC(C)(C)n1nnnc1C(c1ccc(OC)c(OC)c1)N1CCN(c2ccc(F)cc2)CC1 (stereo not given),80,93.5% (inactive),80% (inactive),89.2% (inactive),85.8% (inactive),31.3% (inactive),54.5,85.8,-1.95% (inactive),2% (inactive)
Cc1nc(N2CCC(C)CC2)c2c(C)c(C(=O)O)sc2n1,100,77% (inactive),100% (inactive),74.2% (inactive),84.9% (inactive),3.62% (inactive),81.3,84.9,-4.74% (inactive),-6.33% (inactive)
Cc1nc2ccccn2c1P(=O)(N1CCCCC1)N1CCCCC1,92.5,112% (inactive),92.5% (inactive),117% (inactive),91% (inactive),1.72% (inactive),89.3,91,-2.93% (inactive),0% (inactive)
COc1ccc(OCC(=O)N2CCN(C(=O)Cc3ccccc3)CC2)cc1,90,96% (inactive),90% (inactive),101% (inactive),84.6% (inactive),-12.1% (inactive),96.7,84.6,0% (inactive),23.2% (inactive)
Cn1c(SCC(=O)N2CCOCC2)nnc1-c1cccc(NC(=O)c2ccccc2F)c1,102,82.5% (inactive),102% (inactive),94% (inactive),91.5% (inactive),11.4% (inactive),80.1,91.5,-0.92% (inactive),3.06% (inactive)
COc1ccc(C2C(C(=O)c3sc(C)nc3C)=C(O)C(=O)N2CCN2CCOCC2)cc1 (stereo not given),99,92.5% (inactive),99% (inactive),111% (inactive),102% (inactive),5.41% (inactive),96.3,102,0% (inactive),-4.19% (inactive)
